Experimental findings from ChEMBL document CHEMBL1126989, “Synthesis and cytotoxicity of 1,6,7,8-substituted 2-(4'-substituted phenyl)-4-quinolones and related compounds: identification as antimitotic agents interacting with tubulin” (J Med Chem, 1993) are described below.

Values after ≈ are worked out from the molar mass of the structure shown.

The term EC50 denotes the concentration that produces a half-maximal response. What is called inhibition is how much of the control response was suppressed. Usually IC50 stands for the midpoint of a concentration-inhibition curve. A lower IC50 goes with greater potency.

Assay [1] is described as follows: Inhibition of in vitro cell growth which reduces cell growth to 50% of level at start of experiment in colon KM-20L2 cell line. It is filed as functional, Homo sapiens. An outline of the steps:
(§1)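 NCI in vitro disease-oriented screen across about 60 human tumour cell lines. The value is the LC50-type level: the drug concentration that cuts cell number to 50% of the count at the start of the experiment. Values are averages of 2 assays.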

For the next assay, the system named is KB. The assay can be described thus: Cytotoxicity in vitro expressed as 50% reduction in cell number after a 3-day incubation, in human epidermoid carcinoma KB cell line. The class given is functional, cell-based. Particulars: 72 h. An outline of the steps:
(§2)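 Cell lines adapted to antibiotic-free RPMI-1640 with 10% fetal calf serum; ca. 1×10^5 cells per well, overnight stabilization, then serial dilutions added, quadruplicate per concentration; medium-only controls. After 3-4 days, MTT added and incubated overnight; formazan dissolved in DMSO, absorbance at 570 nm. EC50 calculated from two data points bracketing 50% growth inhibition. Actinomycin as positive control.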

The next assay has as its system RPMI-7951. As to the kind of experiment: Cytotoxicity in vitro expressed as 50% reduction in cell number after a 3-day incubation, in human melanoma RPMI-7951 cell line. The class given is functional, cell-based. Particulars: RPMI-7951, 72 h. The procedure, abridged:
as §2

Assay [2] deals with HCC 2998. As to the kind of experiment: Inhibition of in vitro cell growth which reduces cell growth to 50% of level at start of experiment in colon HCC2998 cell line. It is filed as functional, Homo sapiens. The procedure, abridged: as §1
The subject of the next assay is P388. The assay can be described thus: Cytotoxicity in vitro expressed as 50% reduction in cell number after a 3-day incubation, in murine leukemia P-388 cell line. It is filed as functional, cell-based. The settings on record: Mus musculus, P388, 72 h. An outline of the steps: as §2
Assay [3] is described as follows: Inhibition of in vitro cell growth which reduces cell growth to level at start of experiment in colon KM-20L2 cell line. The class given is functional, Homo sapiens.
The subject of assay [4] is HT-29. The assay can be described thus: Inhibition of in vitro cell growth which reduces cell growth to 50% of level at start of experiment in colon HT-29 cell line. It is filed as functional, Homo sapiens. An outline of the steps: as §1
The target in assay [5] is T1, Tubulin (Bos taurus) (UniProt Q6B856+Q862L2+Q862F3). The assay can be described thus: Percentage inhibition of colchicine binding by derivatives of 2-phenyl-4-quinolone at the ratio of 10:1. The class given is protein assay. The settings on record: concentration not given here.
Assay [6] relates to HT-29. The assay can be described thus: Inhibition of in vitro cell growth which reduces cell growth to level at start of experiment in colon HT-29 cell line. The class given is functional, Homo sapiens.
Assay [7] has as its system COLO 205. As to the kind of experiment: Inhibition of in vitro cell growth which reduces cell growth to level at start of experiment in colon COLO-205 cell line. It is filed as functional, Homo sapiens.
Assay [8] deals with SF-539. As to the kind of experiment: Inhibition of in vitro cell growth which reduces cell growth to 50% of level at start of experiment in CNS SF-539 cell line. It is filed as functional, Homo sapiens. The procedure, abridged: as §1
Assay [9] addresses T1, Tubulin (Bos taurus). The assay can be described thus: Percentage inhibition of colchicine binding by derivatives of 2-phenyl-4-quinolone at the ratio of 1:1. The class given is protein assay. The settings on record: concentration not given here.
Another assay deals with Tubulin beta chain (Bos taurus, UniProt Q6B856). As to the kind of experiment: Inhibition of tubulin polymerization. The class given is functional. An outline of the steps:
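Bovine brain tubulin 1.0 mg/mL (10 μM) with 1.0 M repurified monosodium glutamate, 1.0 mM MgCl2, 4% DMSO and drug; preincubated 15 min at 37 °C, chilled, GTP added; turbidity at 350 nm after jump from 0 to 37 °C, followed 20 min.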

The test system of assay [10] is SF-539. The assay can be described thus: Inhibition of in vitro cell growth which reduces cell growth to level at start of experiment in CNS SF-539 cell line. It is filed as functional, Homo sapiens.
Assay [11] concerns HCC 2998. As to the kind of experiment: Inhibition of in vitro cell growth which reduces cell growth to level at start of experiment in colon HCC2998 cell line. The class given is functional, Homo sapiens.
A further assay concerns A549. As to the kind of experiment: Cytotoxicity in vitro expressed as 50% reduction in cell number after a 3-day incubation, in human lung carcinoma A-549 cell line. The class given is functional, cell-based. Particulars: A549, 72 h. An outline of the steps: as §2
The next assay concerns HCT-8. As to the kind of experiment: Cytotoxicity in vitro expressed as 50% reduction in cell number after a 3-day incubation, in human ileocecal carcinoma HCT-8 cell line. The class given is functional, cell-based. The settings on record: HCT-8, 72 h. An outline of the steps:
as §2

In assay [12] the test system is COLO 205. As to the kind of experiment: Inhibition of in vitro cell growth which reduces cell growth to 50% of level at start of experiment in colon COLO-205 cell line. The class given is functional, Homo sapiens. An outline of the steps: as §1
The next assay concerns L1210 (1565). As to the kind of experiment: Cytotoxicity in vitro expressed as 50% reduction in cell number after a 3-day incubation, in murine leukemia L-1210 cell line. The class given is functional, cell-based. Particulars: Mus musculus, 72 h. An outline of the steps: as §2

Chain of Tubulin beta chain (Q6B856 whole entry): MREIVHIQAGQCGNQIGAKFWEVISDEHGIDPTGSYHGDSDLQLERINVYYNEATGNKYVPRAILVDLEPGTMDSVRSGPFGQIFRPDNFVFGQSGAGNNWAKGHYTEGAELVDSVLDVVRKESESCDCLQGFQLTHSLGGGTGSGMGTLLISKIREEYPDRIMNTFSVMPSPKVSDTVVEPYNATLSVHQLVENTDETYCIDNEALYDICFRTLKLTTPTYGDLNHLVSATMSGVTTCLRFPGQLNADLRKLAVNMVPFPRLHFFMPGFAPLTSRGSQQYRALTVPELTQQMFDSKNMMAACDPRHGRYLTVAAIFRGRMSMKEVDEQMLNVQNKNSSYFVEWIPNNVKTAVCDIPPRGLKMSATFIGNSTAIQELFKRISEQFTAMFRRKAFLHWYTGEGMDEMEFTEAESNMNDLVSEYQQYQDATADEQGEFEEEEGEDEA

Turning to `Oc1cc(-c2ccccc2)nc2ccc(Cl)cc12`, the LC50 is reported as -4 in [1]; more than -5 with HCC 2998 [2]; more than -4 in the assay on HT-29 [4]; more than -4 in the assay on SF-539 [8]; -4 with COLO 205 [12]. Moreover, the EC50 in the assay on KB came to 0.49 µg/mL (≈ 1.92 µM); in the assay with RPMI-7951, 0.64 µg/mL (≈ 2.5 µM); in the assay with P388, 0.84 µg/mL (≈ 3.29 µM); with A549 it was 0.51 µg/mL (≈ 1.99 µM); in the assay with HCT-8, 0.7 µg/mL (≈ 2.74 µM); in the assay with L1210 (1565), 0.5 µg/mL (≈ 1.96 µM). Besides, the TGI in assay [3] is on record as -5.4; in the assay with HT-29 [6], -4.9; in the assay on COLO 205 [7], -5.6; in the assay with SF-539 [10], -5.4; in the assay with HCC 2998 [11] it was -5. In addition, the inhibition was 21% at Tubulin (Bos taurus) [5] and 6% on Tubulin (Bos taurus) [9]. The molecule also came in with an IC50 against Tubulin beta chain of 3.2 µM.
